Results as given in ChEMBL document CHEMBL1121449, “Synthesis and antineoplastic activity of hydroquinone dialdehydes” (J Med Chem, 1980).

Legend:
[1] = system: Mus musculus; experiment: Tested for number of animal surviving at least 50 days out of 15 animal treated at dose of 5 mg/kg; type: functional
How it was run: (§1)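 Female CD-1 mice, Sarcoma 180 ascites, 0.1 mL of 10^7 cells/mL given ip. Drug in 0.9% NaCl, 5% ethanol, Tween 80, serially diluted with saline. Dosed ip at 0.5 mL daily for 6 days from 24 h post-implant; daily dose based on starting mean weight. T/C is the mean survival of treated mice dying before 50 days vs controls. Survivors are those alive ≥50 days out of those treated.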

[2] = system: Mus musculus; experiment: Tested for number of animal surviving at least 50 days out of 5 animal treated at dose of 10 mg/kg; type: functional; how it was run: as §1
[3] = system: Mus musculus; experiment: Tested for mean survival time treated animal not surviving 50 days as a percentage at dose of 10 mg/kg; type: functional; how it was run: as §1
[4] = system: Mus musculus; experiment: Tested for change in body weight from onset to termination at dose of 1.25 mg/kg; type: functional
How it was run: (§2)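 Female CD-1 mice inoculated ip with 0.1 mL of 10^7 Sarcoma 180 ascites cells/mL. Drug in 0.9% NaCl with 5% ethanol and Tween 80, serially diluted in saline, given ip once daily for 6 days starting 24 h after implantation. Dose based on mean starting weight. Controls received saline. Weight change recorded from day 0 to day 7, as % change.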

[5] = system: Mus musculus; experiment: Tested for change in body weight from onset to termination at dose of 5 mg/kg; type: functional; how it was run: as §2
[6] = system: Mus musculus; experiment: Tested for mean survival time treated animal not surviving 50 days as a percentage at dose of 2.5 mg/kg; type: functional; how it was run: as §1
[7] = system: Mus musculus; experiment: Tested for change in body weight from onset to termination at dose of 0.63 mg/kg; type: functional; how it was run: as §2
[8] = system: Mus musculus; experiment: Tested for mean survival time treated animal not surviving 50 days as a percentage at dose of 5 mg/kg; type: functional; how it was run: as §1
[9] = system: Mus musculus; experiment: Tested for mean survival time treated animal not surviving 50 days as a percentage at dose of 0.63 mg/kg; type: functional; how it was run: as §1
[10] = system: Mus musculus; experiment: Tested for change in body weight from onset to termination at dose of 10 mg/kg; type: functional
How it was run: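 Tumor-bearing mice were dosed ip once daily for 6 consecutive days from 24 h after ip tumor implantation; saline controls. Each group was weighed on day 7, the day after the last injection, and the change from the implantation day (day 0) was expressed as % body-weight change, used as a toxicity measure.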

[11] = system: Mus musculus; experiment: Tested for change in body weight from onset to termination at dose of mg/kg; type: functional; how it was run: as §2
[12] = system: Mus musculus; experiment: Tested for mean survival time treated animal not surviving 50 days as a percentage at dose of 0.31 mg/kg; type: functional; how it was run: as §1
[13] = Tested for inhibition of growth of sarcoma 180 cells in culture; type: functional, cell-based; settings: Mus musculus
How it was run: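 Sarcoma 180 cells in suspension in Fischer's medium with 10% horse serum and penicillin/streptomycin, seeded at 10^4 cells/mL. Drug added from 10× stocks in 10% Me2SO/PBS, final 1–100 μM. Control cultures contained 1% Me2SO. Triplicate Coulter counts at 24, 48 and 72 h. IC50 read from a plot of inhibition of cell-number increase at 72 h versus concentration.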

[14] = system: Mus musculus; experiment: Tested for number of animal surviving at least 50 days out of 10 animal treated at dose of 1.25 mg/kg; type: functional; how it was run: as §1
[15] = system: Mus musculus; experiment: Tested for mean survival time treated animal not surviving 50 days as a percentage at dose of 1.25 mg/kg; type: functional; how it was run: as §1
[16] = system: Mus musculus; experiment: Tested for number of animal surviving at least 50 days out of 15 animal treated at dose of 2.5 mg/kg; type: functional; how it was run: as §1
[17] = system: Mus musculus; experiment: Tested for number of animal surviving at least 50 days out of 5 animal treated at dose of 0.63 mg/kg; type: functional; how it was run: as §1
[18] = system: Mus musculus; experiment: Tested for change in body weight from onset to termination at dose of 2.5 mg/kg; type: functional; how it was run: as §2
[19] = system: Mus musculus; experiment: Tested for number of animal surviving at least 50 days out of 5 animal treated at dose of 0.31 mg/kg; type: functional; how it was run: as §1

## O=Cc1ccccc1C=O [ORTHO-PHTHALALDEHYDE]
[1]
  Survivors: 0
[2]
  Survivors: 0
[3]
  Activity: 43%
[4]
  Activity: 4%
[5]
  Activity: -2%
[6]
  Mean survival time, treated vs control (T/C): 154%
[7]
  Activity: 5%
[8]
  Activity: 99%
[9]
  Activity: 193%
[10]
  Activity: -3%
[11]
  Activity: 15%
[12]
  Activity: 121%
[13]
  IC50: 12 µM
[14]
  Survivors: 1
[15]
  Activity: 176%
[16]
  Survivors: 0
[17]
  Survivors: 0
[18]
  Activity: 0%
[19]
  Survivors: 0
